# PAFAH1B3 inh – PAFAH1B3 enzyme inhibitors, primary screen, biochemical, fluorescence polarization, human; Platelet-activating factor acetylhydrolase IB subunit alpha1 (Homo sapiens), Q15102; recombinant PAFAH1B3, FP-rhodamine probe; inhibition, % at 3.39 µM; actives 0.28% (n = 340,000); AID 492972, 2010;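 active = inhibition above the screen-wide average of all tested compounds plus 3 SD, cut at about 25% in these data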;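 also: 0% = enzyme with DMSO only and 100% = wells lacking PAFAH1B3 protein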
# Target sequence (Q15102 whole entry, looked up): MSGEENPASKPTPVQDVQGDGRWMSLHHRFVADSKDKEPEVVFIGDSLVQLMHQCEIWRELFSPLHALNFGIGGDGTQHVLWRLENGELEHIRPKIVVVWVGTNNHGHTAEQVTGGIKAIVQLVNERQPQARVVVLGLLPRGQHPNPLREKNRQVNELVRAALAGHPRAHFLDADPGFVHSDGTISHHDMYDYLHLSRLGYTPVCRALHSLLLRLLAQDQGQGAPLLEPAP
# UCH37 DUB inh – inhibitors of human UCH37 deubiquitinase, primary screen, biochemical, Ub-AMC cleavage, fluorescence. Ubiquitin carboxyl-terminal hydrolase isozyme L5 (Homo sapiens), Q9Y5K5. purified proteasome/UCH37. inhibition, % (no concentration beside the values). actives 0.33% (n = 330,000). AID 588478, 2011;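 active = mean inhibition over replicate wells above about 20%, limit read from the data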;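 also: 0% = compound-free wells with enzyme and 100% = wells lacking proteasome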
#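 Assay system: Proteasome-bound UCH37. Buffer or medium: pH 7.4 Tris-HCl (50 mM) with ovalbumin, ATP-MgCl2, DTT. Incubation: 30 min preincubation with enzyme, 25 min cleavage at room temperature. Measured by: fluorescence, ex 355 nm, em 460 nm. Read-out basis: percent inhibition. Control set: wells without proteasome as full block, compound-free enzyme plus substrate as uninhibited.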
# pPAFAH inh – pPAFAH enzyme inhibitors, primary screen, biochemical, fluorescence polarization, human. recombinant pPAFAH, FP-rhodamine probe fluorescence polarization. inhibition, % at 3.39 µM. actives 1.5% (n = 330,000). AID 463082, 2010. Platelet-activating factor acetylhydrolase (Homo sapiens), Q13093;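 active = inhibition above the mean inhibition across the screen plus 3 SD, cut at about 25% in these data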;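 also: inhibitors block binding of the rhodamine activity-based probe so polarization drops; 0% = enzyme with DMSO and 100% = wells lacking pPAFAH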
# PAFAH2 FP inh – PAFAH2 enzyme inhibitors, primary screen, biochemical, fluorescence polarization, human; recombinant PAFAH2, FP-rhodamine activity probe; inhibition, % at 3.39 µM; actives 0.99% (n = 340,000);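 active = inhibition above the mean over all tested compounds plus 3 SD, cut at about 30% in these data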;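 also: inhibitors block probe labeling of enzyme so polarization drops; 0% = enzyme with DMSO and 100% = wells lacking PAFAH2 protein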
# PAFAH1B2 FP inh – PAFAH1B2 enzyme inhibitors, primary screen, biochemical, fluorescence polarization, human | AID 492953, 2010 | inhibition, % at 3.39 µM | actives 1.2% (n = 340,000) | recombinant PAFAH1B2, FP-rhodamine activity probe;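 active = inhibition above the mean of all tested compounds plus 3 SD, cut at about 24% in these data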;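 also: 0% = enzyme with DMSO and 100% = wells lacking PAFAH1B2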
# Target sequence (P68402 whole entry, looked up): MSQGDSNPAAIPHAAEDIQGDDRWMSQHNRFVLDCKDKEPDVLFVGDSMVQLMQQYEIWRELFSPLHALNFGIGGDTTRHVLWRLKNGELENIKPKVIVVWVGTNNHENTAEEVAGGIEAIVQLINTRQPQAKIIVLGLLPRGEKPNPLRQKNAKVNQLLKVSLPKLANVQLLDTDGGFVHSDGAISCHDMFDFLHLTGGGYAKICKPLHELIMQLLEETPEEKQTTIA
# GRIN3A LBD mod – binders of NR3A ligand-binding domain, primary screen, biophysical, differential scanning fluorimetry, uHTS; Glutamate receptor ionotropic, NMDA 3A (GRIN3A) ligand-binding domain; NR3A LBD differential scanning fluorimetry, Tm shift; 0% = protein alone, 100% = glycine-bound protein; Tm shift relative to glycine control, % at 25 µM; actives 2.5% (n = 340,000);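 active = melting temperature shift of at least 10% of the positive control shift, at one fixed dose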
# The depositor's hits bear a star; nt = no result shown. Sampled rows, rich in hits. Any-hit rate of the full collection: about 4.8%.
SMILES,PAFAH1B3 inh,UCH37 DUB inh,pPAFAH inh,PAFAH2 FP inh,PAFAH1B2 FP inh,GRIN3A LBD mod
O=C(N/N=C/c1cn(-c2cccs2)nc1-c1ccccc1)c1ccccc1Cl,-18,nt,-16,-22,-16,14*
Oc1cc2c(cc1C(c1ccc(Cl)c(Cl)c1)N1CCCC1)OCO2 (stereo not given),4,3,nt,9,4,40*
Cc1ccc2[nH]cc(CCNC(=O)c3ccc4c(c3)OCO4)c2c1,14,2,10,10,1,1
COc1ccc(NC(=O)CC(C)=NNC(=O)c2ccco2)c([N+](=O)[O-])c1,nt,4,nt,nt,nt,nt
CCOC(=O)c1ccc(Oc2cn[nH]c2-c2ccc(O)cc2O)cc1,7,5,14,-6,4,29*
O=C(NC(NC(=S)Nc1c(Cl)cccc1Cl)C(Cl)(Cl)Cl)OCc1ccccc1 (stereo not given),-22,4,-30,-61,-18,17*
Cn1c2ccccc2c2cc(/C=N/NC(=O)c3cc(O)cc(O)c3)ccc21,16,nt,30*,-34,25*,28*
S=c1[nH]nc(-c2cc(-c3ccccc3)n[nH]2)n1/N=C/C(Br)=C/c1ccccc1,nt,nt,6,nt,nt,17*
O=C(CN1CCCCCC1)NN=Cc1cccc(Cl)c1Cl,nt,8,nt,nt,nt,nt
COc1ccc(N/N=C(/C)c2cnnc(-c3ccccc3)n2)cc1,1,nt,6,-2,5,13*
O=C(CNC(=O)C1COc2ccccc2O1)NN=Cc1ccc(Cl)cc1 (stereo not given),nt,3,nt,nt,nt,nt
CCOC(=O)C(C)C(C)=NNc1ccc([N+](=O)[O-])cc1[N+](=O)[O-] (stereo not given),nt,8,nt,nt,nt,nt
COc1ccc(/C=N\NS(=O)(=O)c2ccc(Br)cc2)cc1COc1ccccc1[N+](=O)[O-],0,nt,2,-20,6,25*
CNC(=S)NN=C(C)c1ccc(N2CCOCC2)cc1,nt,-15,nt,nt,nt,nt
O=C(COC(=O)c1cccc(S(=O)(=O)NCc2ccccc2)c1)NC1CC1,13,1,27*,27,14,1
CCN(C(=O)CSc1nnc(-c2ccc3c(c2)OCO3)o1)C1CCS(=O)(=O)C1 (stereo not given),7,3,3,-1,32*,-1
CCN1C(=O)/C(=C/c2cccs2)SC1=NS(=O)(=O)c1ccc(C)cc1,nt,4,nt,nt,nt,nt
COc1ccc(C=NNc2nc(C(=O)O)cs2)cc1,nt,7,nt,nt,nt,nt
O=c1c2ccccc2nc(-c2ccccc2)n1N=Cc1ccc([N+](=O)[O-])cc1,nt,0,nt,nt,nt,nt
COCCN(C(=S)Nc1ccc(C)cc1C)C(C)c1cccs1 (stereo not given),1,1,1,20,6,0
CCOc1ccccc1C(=O)NN1C(=O)C2CCCCC2C1=O (stereo not given),3,2,2,3,6,23*
COc1ccc(C(=O)/C=C/c2ccc(O)cc2)c2c1CC(O)C(C)(C)O2 (stereo not given),-3,4,1,-4,0,-9
CCCCC1=CC2=CC(=O)C(C)(OC(=O)CC)C(=O)C2=CN1CCN1CCOCC1 (stereo not given),nt,-5,3,nt,nt,1
Oc1ccc(Nc2nc(-c3ccccc3F)nc3ccccc23)cc1,-5,-4,4,-3,-2,25*
COc1ccc(NC(=S)NNC(=O)CNc2ccc(Cl)cc2)cc1,4,4,3,3,13,12*
SMILES,PAFAH1B3 inh,UCH37 DUB inh,pPAFAH inh,PAFAH2 FP inh,PAFAH1B2 FP inh,GRIN3A LBD mod
C=CCNC(=O)c1onc(CSc2ccc(Cl)cc2)c1C(=O)NCC=C,-5,0,0,-8,25*,-4
O=c1c2cc(Cl)ccc2[nH]c(=S)n1Cc1cccs1,-7,-4,10,-7,0,19*
COC(=O)c1sccc1NC(=O)Nc1cccc(OC)c1,-1,-3,0,1,-5,-1
O=C(NCc1ccc(F)cc1)C1CCN(S(=O)(=O)c2ccc(Br)s2)CC1,2,2,3,-11,25*,-5
O=C(O)c1ccn2c(C(=O)c3ccc(Cl)cc3)c(-c3ccccc3)cc2c1,-3,nt,18,8,59*,-2
Cc1ccc(C(=O)Nc2cc([N+](=O)[O-])ccc2F)s1,0,2,5,6,1,12*
CCOC(=O)c1ccc(NC(=S)N2CCSC2c2ccc(Cl)cc2)cc1 (stereo not given),-7,4,-2,-12,15,19*
COc1ccc(S(=O)(=O)Oc2cccc(C(=S)N3CCOCC3)c2)cc1,1,1,-2,1,26*,0
NC(=S)NN=C1c2cc(Cl)ccc2-c2c1cc(Cl)cc2[N+](=O)[O-],7,nt,nt,18,3,12*
CC(=NNC(=O)c1cc(-c2ccc(O)cc2)nc2ccccc12)c1cccnc1,nt,-3,nt,nt,nt,nt
Cc1ccc(C(=O)OCC(=O)Nc2sc3c(c2C#N)CCCCC3)cc1NC(=O)c1ccco1,-11,-1,0,-8,-9,0
COc1ccc(Cl)cc1NC(=O)C(=O)NN=Cc1cc(C)n(-c2ccc(C)cc2)c1C,nt,-16,nt,nt,nt,nt
Clc1ccc(CNC2CCCC2)c(Cl)c1,7,3,0,2,6,-1
CC1(C)CC(=O)C2=C(C1)OC(N=CN1CCOCC1)=C(C#N)C2c1ccccc1 (stereo not given),nt,-1,nt,nt,nt,nt
COc1cccc(C=NNC(=O)NC2CCCCC2)c1O,nt,-5,nt,nt,nt,nt
O=C(c1ccc2oc(Cc3ccc(Cl)cc3)nc2c1)N1CCCCC1CCO (stereo not given),2,4,1,4,10,10*
O=c1cc(-c2ccccc2)nc(SCc2ccc(F)cc2)[nH]1,3,3,4,12,17,1
CC(=NNC(=O)CNC(=O)COc1ccccc1)c1ccco1,nt,2,nt,nt,nt,nt
COc1ccc(NC(=O)Nc2nnc(-c3cccs3)s2)cc1,-1,0,2,-6,3,16*
CC(=O)Nc1ccccc1C(=O)C(=O)Nc1ccc(F)c(Cl)c1,11,5,6,11,4,2
Cc1ccc(C=NNC(=O)C[n+]2ccccc2)o1,nt,6,nt,nt,nt,nt
COc1ccc(S(=O)(=O)N2CCN(Cc3ccccc3)CC2)cc1,3,2,-3,-5,2,11*
Oc1c(Cl)cc(Cl)cc1C=Nc1cc(C(F)(F)F)ccc1N1CCc2ccccc2C1,5,-2,28*,6,4,1
